From PubChem BioAssay
SMARCA2 act = activators of SMARCA2 function; activation, % at 9.1 µM; AID 652017; actives 1% (n = 370,000); MG213 cells, MMTV-luciferase reporter, dexamethasone, overnight; in the data active means activation above about 7.8%;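 further: 0% = vehicle wells and 100% = reference activator wells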
MC4R ag barr = human MC4R agonism via beta-arrestin; P32245; actives 0.98% (n = 360,000); U2OS MC4R beta-arrestin complementation, luminescence; percent of melanotan II response, DMSO zero; activation, % at 8.9 µM;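 active means activation above a per-plate cutoff, the mean activation of sample wells on that plate plus 3 SD, cut at about 8% in these data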
MPTP block = inhibitors of mitochondrial permeability transition pore; actives 1.4% (n = 360,000); inhibition, % at 10 µM; isolated mouse mitochondria, Ca2+ swelling absorbance, 30 min;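 active means inhibition of 50% or more, scaled per plate between neutral and stimulator controls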;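 further: 0% = DMSO wells given calcium and 100% = 1 mM EGTA wells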
ATG4B inhibitor = ATG4B (human) cysteine protease inhibition; Q9Y4P1; ATG4B cleavage of LC3-PLA2, NBD-HPC fluorescence, 1 h; inhibition, % at 8.33 µM; actives 0.51% (n = 340,000); in the data active means inhibition above about 40%
Target sequence (Q9Y4P1 whole entry, looked up): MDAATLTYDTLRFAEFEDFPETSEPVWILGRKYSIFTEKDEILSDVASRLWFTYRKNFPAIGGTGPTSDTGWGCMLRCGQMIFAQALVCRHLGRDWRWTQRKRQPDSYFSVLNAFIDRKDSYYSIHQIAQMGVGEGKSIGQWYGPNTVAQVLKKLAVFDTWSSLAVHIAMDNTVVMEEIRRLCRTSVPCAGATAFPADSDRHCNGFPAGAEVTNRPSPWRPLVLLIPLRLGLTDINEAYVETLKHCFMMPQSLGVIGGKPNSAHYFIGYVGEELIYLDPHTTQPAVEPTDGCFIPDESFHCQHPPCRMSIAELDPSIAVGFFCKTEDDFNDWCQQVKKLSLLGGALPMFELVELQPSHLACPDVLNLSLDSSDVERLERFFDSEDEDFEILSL
MC4R antagonist = antagonists of human melanocortin 4 receptor (MC4R) | P32245 | MC4R-expressing cells, MTII-stimulated cAMP, LANCE TR-FRET | inhibition, % at 6.5 µM | actives 0.48% (n = 360,000);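 active means inhibition above its plate's cutoff, the mean of tested wells on that plate plus 3 SD, cut at about 29% in these data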;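 further: 0% = Melanotan II alone and 100% = Melanotan II plus saturating MCL0020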
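system = U2OS cells with stable human MC4R expression | also added = Melanotan II challenge after compound preincubation | dosing = one concentration, 6.5 µM nominal | incubation = compound 30 min, challenge 1 h, detection 1 h | measured by = TR-FRET with Eu-cAMP and labeled anti-cAMP, 671 nm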
Active calls of the source: *; . = not tested or not shown. The list is not random: actives were taken first. Their share in the collection is about 4.1%.

SMILES	SMARCA2 act	MC4R ag barr	MPTP block	ATG4B inhibitor	MC4R antagonist
Cc1ccc(-n2[nH]c(C)c(C=Nc3ccc4[nH]c(=O)[nH]c4c3)c2=O)cc1C	1	16*	0	-14	7
CCOC(=O)c1c(C)[nH]c(C(=O)CSc2ccccc2)c1C	4	8.4*	-6	4	-5
c1ccc(-n2cnc3cc(NCc4cccs4)ccc32)cc1	-3	-2	-4	7	8
O=C(/C=C(\O)c1ccc(Cl)cc1)C(=O)NNC(=O)C(O)(c1ccccc1)c1ccccc1	.	-4	-2	42*	-3
Cc1ccc(C(=O)Nc2ccc(OCc3ccccc3)cc2)cc1[N+](=O)[O-]	0	9.5*	2	-3	-4
CCCn1c(=O)[nH]c(=O)c2c1nc(-c1ccc(OC(F)(F)C(F)C(F)(F)F)cc1)n2CCOC (stereo not given)	-2	10.0*	0	-6	10
Cc1nc2cc[nH]n2c(=O)c1CCc1ccccc1	-5	.	.	.	.
COC(=O)c1c(NC(=O)c2ccco2)sc2c1CCC2	0	-1	2	-8	-2
COC(=O)c1ccc2nc(-c3ccc(C)cc3)c(Cc3cccc(F)c3)n2c1	7.9*	.	2	.	.
N/C(Cc1cccs1)=N\OC(=O)COc1ccc(Br)cc1Cl	8	1	-2	6	0
CCCS(=O)(=O)NC(=O)C1(C)CCCN(C(=O)c2nc(C)oc2C)C1 (stereo not given)	.	-2	-1	.	-2
c1ccc(-c2noc(-c3cccnc3)n2)cc1	7.9*	-1	1	-6	1
CCN(CC)Cc1cc(Nc2c3ccccc3nc3c4ccccc4n(C)c23)cc(CN(CC)CC)c1O	41*	-1	2	3	-18
O=C1NC(=Nc2cccc(O)c2)S/C1=C\c1cccnc1	7.9*	0	1	8	7
COC(=O)c1cc(-c2cc(Cl)cc(Cl)c2)c(=O)n2c1CCC2	-1	.	.	.	.
O=C(CSc1nnc(COc2ccccc2)n1-c1ccc(Cl)cc1)Nc1ccc2c(c1)OCCO2	-5	.	.	.	.
C=CCNc1nc(Cl)nc(Nc2cc(Cl)ccc2OC)n1	0	8.8*	0	0	22
O=C(O)c1c2c(nc3ccccc13)/C(=C/c1ccc(O)cc1)CC2	0	-1	1	6	-1
Cc1ccc(CNCc2cc3c(C(C)(C)C)nn(-c4ccccc4)c3[nH]c2=O)cc1	-3	8.9*	5	5	13
CC(=O)Oc1ccc(C(=O)Nc2ccc3c(c2)OCCO3)cc1	4	-1	-1	-6	5
Cc1csc(NC(=O)CCn2c(=O)sc3ccccc32)n1	5	-2	2	-12	7
CCCC[C@@H]1C(=O)N2N=Cc3cscc3[C@H]2N2N=Cc3cscc3[C@@H]12	-1	.	.	.	.
O=C(CC1CCCCC1)NC1CCCC1	1	1	0	-3	-2
Cc1ccc2nc(-c3ccc(CN4CCC5(CC4)CNc4ccccc45)cc3)c(-c3ccccc3)nc2c1	7	.	.	.	.
O=C(NCC1COCCO1)C1CCN(S(=O)(=O)c2ccc(Br)s2)CC1 (stereo not given)	-3	.	.	.	.
SMILES	SMARCA2 act	MC4R ag barr	MPTP block	ATG4B inhibitor	MC4R antagonist
Cc1ccc2c(c1)-c1nc3ccccc3cc1C2=NC1CCCCC1	9.5*	1	1	-11	-9
COc1ccccc1OCC(O)Cn1c(Br)nc2c1c(=O)[nH]c(=O)n2C (stereo not given)	1	0	-2	0	0
Cc1ccc(C)c(NS(=O)(=O)c2ccc3c(c2)Cc2cc(S(=O)(=O)Nc4cc(C)ccc4C)ccc2-3)c1	-3	8.8*	0	8	9
Cc1ccc(NC(=S)Nc2cc(-c3ccccc3)[nH]n2)cc1Cl	-4	8.9*	26	7	11
COc1ccc(-c2cc(-c3ccc(C)cc3)n[nH]2)c(O)c1	0	1	1	8	3
COc1cc(CNCCc2ccccc2)cc(Br)c1OCC(=O)Nc1ccccc1C	3	8.6*	3	-5	-3
Cc1cc(NC(=O)COC(=O)c2ccc(C)c(C)c2)no1	-2	-2	0	-8	-3
CCn1c(SCc2ccc(C(C)(C)C)cc2)nnc1-c1ccc(C(C)(C)C)cc1	-5	.	.	.	.
O=[N+]([O-])c1cnc(Sc2ccncn2)c([N+](=O)[O-])c1	0	-1	5	.	14
O=C(Oc1ccc(/C=N/NC(=O)c2ccccc2O)cc1)c1ccccc1	2	-2	17	3	-6
O=S(=O)(c1ccc(S(=O)(=O)N(Cc2ccccc2)Cc2ccco2)cc1)N1CCCC1	2	8.5*	0	6	-1
O=C(Nc1ccc2[nH]ncc2c1)c1cccc(F)c1	4	-1	1	-2	6
O=C(N/N=C/c1sc(=O)n(Cc2ccc(Br)cc2)c1Cl)c1ccco1	-1	26*	-1	14	0
O=C(CCl)N(c1ccccc1)c1c[nH]c2ccccc12	-9	19*	1	1	6
O=C1C(=Cc2ccco2)CCC1=Cc1ccco1	-4	-3	2	22	2
COCCCNC(=O)c1cccn2c(=O)c3cc4ccccc4cc3nc12	2	9.1*	-2	-41	-12
COC(=O)C1=C(C)OC(N)=C(C#N)C1c1ccccc1 (stereo not given)	1	-1	-1	-6	5
Cc1ccc(C(=O)N/N=C/c2ccc3c(c2)OCO3)o1	6	-1	2	-4	2
Cc1cccc(N=C2NC(=O)/C(=C\c3cccs3)S2)c1	7.9*	-3	31	0	9
Cc1ccc(NC(=O)c2ccc(C#CC3(O)CCCCC3)cc2)cc1C	-2	9.0*	0	-6	6
O=C(CSc1nc(-c2ccco2)cc(C(F)(F)F)n1)Nc1ccccc1C(F)(F)F	-3	9.4*	-2	-8	-14
O=C(CSc1nnc(NC(=O)c2ccccc2Cl)s1)Nc1ccc2c(c1)oc1ccccc12	11*	.	.	.	.
COC(=O)[C@]12C[C@H](CC(=O)NCCC(C)C)C(=O)N(CCc3ccc(OC)c(OC)c3)C1=C[C@H](C(C)C)O[C@@H]2C1CC1	5	.	.	.	.
COc1ccc(C(=O)Oc2ccc3oc(=O)sc3c2)cc1	1	13*	4	-5	-5
CCN(CC)S(=O)(=O)c1ccc(-c2nnc(SCc3nnc(-c4ccccc4)o3)o2)cc1	3	8.4*	2	4	4
CC(=O)n1cc(N(C(=O)CCl)c2ccc([N+](=O)[O-])cc2)c2ccccc21	-14	2	2	5	32*
COc1ccc(OC)c(S(=O)(=O)NCC2CCN(C(=O)C(=O)c3cc4ccccc4o3)CC2)c1	-1	.	.	.	.
CC(C)CCn1cnc2c([nH]c3cccc(Cl)c32)c1=O	1	9.4*	2	-2	-4
